Reference: ChEMBL document CHEMBL4382192, “Discovery of a potent dual ALK and EGFR T790M inhibitor” (Eur J Med Chem, 2017)

Experiments:
[1] = Volume of distribution at steady state in mouse at 2 mg/kg, iv; format: ADME, organism-based; conditions: in vivo, read-out: Vdss
[2] = molecular target: RAC-gamma serine/threonine-protein kinase (Homo sapiens) (UniProt Q9Y243); assay: Binding affinity to wild-type human partial length AKT3 expressed in bacterial expression system assessed as residual binding level at 1 uM by Kinomescan method relative to control
[3] = molecular target: Tyrosine-protein kinase Fgr (Homo sapiens) (UniProt P09769); assay: Binding affinity to wild-type human partial length FGR (L233 to T529 residues) expressed in bacterial expression system assessed as residual binding level at 1 uM by Kinomescan method relative to control
[4] = system: Receptor-type tyrosine-protein kinase FLT3 (Homo sapiens), P36888 [UNDEFINED MUTATION]; assay: Binding affinity to human partial length FLT3 ITD/D835V double mutant expressed in bacterial expression system assessed as residual binding level at 1 uM by Kinomescan method relative to control
Summary of the method: (§1)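 Kinome-wide selectivity panel run by the KINOMEscan method, with the test compound at a single concentration of 1 μM. Wild-type and mutant kinases were profiled in the same screen.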

[5] = system: Receptor-type tyrosine-protein kinase FLT3 (Homo sapiens), P36888 [N841I]; assay: Binding affinity to human partial length FLT3 N841I mutant (V592 to Y969 residues) expressed in bacterial expression system assessed as residual binding level at 1 uM by Kinomescan method relative to control; summary of the method: as §1
[6] = molecular target: Glycogen synthase kinase-3 alpha (Homo sapiens) (UniProt P49840); assay: Binding affinity to wild-type human full length GSK3A (M1 to S483 residues) expressed in bacterial expression system assessed as residual binding level at 1 uM by Kinomescan method relative to control
Summary of the method: (§2)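 Single-point kinome-wide KINOMEscan binding panel, test compound at 1 μM, run by the provider's standard protocol.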

[7] = molecular target: Glycogen synthase kinase-3 beta (Homo sapiens) (UniProt P49841); assay: Binding affinity to wild-type human full length GSK3B (M1 to T433 residues) expressed in mammalian expression system assessed as residual binding level at 1 uM by Kinomescan method relative to control; summary of the method: as §2
[8] = molecular target: Homeodomain-interacting protein kinase 3 (Homo sapiens) (UniProt Q9H422); assay: Binding affinity to wild-type human partial length HIPK3 (M153 to N562 residues) expressed in mammalian expression system assessed as residual binding level at 1 uM by Kinomescan method relative to control
[9] = molecular target: Serine/threonine-protein kinase MARK2 (Homo sapiens) (UniProt Q7KZI7); assay: Binding affinity to wild-type human partial length MARK2 (M1 to R450 residues) expressed in bacterial expression system assessed as residual binding level at 1 uM by Kinomescan method relative to control
[10] = molecular target: Dual specificity mitogen-activated protein kinase kinase 1 (Homo sapiens) (UniProt Q02750); assay: Binding affinity to wild-type human full length MEK1 (M1 to V393 residues) expressed in mammalian expression system assessed as residual binding level at 1 uM by Kinomescan method relative to control; summary of the method: as §2
[11] = molecular target: Dual specificity mitogen-activated protein kinase kinase 4 (Homo sapiens) (UniProt P45985); assay: Binding affinity to wild-type human partial length MEK4 (S84 to D399 residues) expressed in mammalian expression system assessed as residual binding level at 1 uM by Kinomescan method relative to control
[12] = molecular target: Tyrosine-protein kinase Mer (Homo sapiens) (UniProt Q12866); assay: Binding affinity to wild-type human partial length MERTK (R557 to L884 residues) expressed in bacterial expression system assessed as residual binding level at 1 uM by Kinomescan method relative to control
[13] = molecular target: Misshapen-like kinase 1 (Homo sapiens) (UniProt Q8N4C8); assay: Binding affinity to wild-type human partial length MINK (M1 to K312 residues) expressed in mammalian expression system assessed as residual binding level at 1 uM by Kinomescan method relative to control
[14] = molecular target: Serine/threonine-protein kinase Nek4 (Homo sapiens) (UniProt P51957); assay: Binding affinity to wild-type human full length NEK4 (M1 to F841 residues) expressed in mammalian expression system assessed as residual binding level at 1 uM by Kinomescan method relative to control; summary of the method: as §2
[15] = molecular target: Mitogen-activated protein kinase 12 (Homo sapiens) (UniProt P53778); assay: Binding affinity to wild-type human full length p38-gamma (M1 to L367 residues) expressed in mammalian expression system assessed as residual binding level at 1 uM by Kinomescan method relative to control
[16] = molecular target: Serine/threonine-protein kinase PAK 3 (Homo sapiens) (UniProt O75914); assay: Binding affinity to wild-type human full length PAK3 (M1 to R544 residues) expressed in bacterial expression system assessed as residual binding level at 1 uM by Kinomescan method relative to control; summary of the method: as §2
[17] = molecular target: Serine/threonine-protein kinase PAK 5 (Homo sapiens) (UniProt Q9P286); assay: Binding affinity to wild-type human partial length PAK7 (Y400 to H719 residues) expressed in bacterial expression system assessed as residual binding level at 1 uM by Kinomescan method relative to control
[18] = molecular target: Serine/threonine-protein kinase pim-1 (Homo sapiens) (UniProt P11309); assay: Binding affinity to wild-type human partial length PIM1 (A15 to K313 residues) expressed in bacterial expression system assessed as residual binding level at 1 uM by Kinomescan method relative to control
[19] = molecular target: Rho-associated protein kinase 1 (Homo sapiens) (UniProt Q13464); assay: Binding affinity to wild-type human partial length ROCK1 (M1 to R415 residues) expressed in mammalian expression system assessed as residual binding level at 1 uM by Kinomescan method relative to control
[20] = molecular target: Ribosomal protein S6 kinase alpha-5 (Homo sapiens) (UniProt O75582); assay: Binding affinity to wild-type human partial length N-terminal RPS6KA5 kinase domain 1 expressed in bacterial expression system assessed as residual binding level at 1 uM by Kinomescan method relative to control
[21] = molecular target: Ribosomal protein S6 kinase alpha-3 (Homo sapiens) (UniProt P51812); assay: Binding affinity to wild-type human partial length N-terminal RSK2 kinase domain 1 (M1 to D394 residues) expressed in mammalian expression system assessed as residual binding level at 1 uM by Kinomescan method relative to control
[22] = molecular target: SNF-related serine/threonine-protein kinase (Homo sapiens) (UniProt Q9NRH2); assay: Binding affinity to wild-type human partial length SNRK (M1 to E339 residues) expressed in mammalian expression system assessed as residual binding level at 1 uM by Kinomescan method relative to control
[23] = molecular target: Serine/threonine-protein kinase TAO3 (Homo sapiens) (UniProt Q9H2K8); assay: Binding affinity to wild-type human partial length TAOK3 (M1 to T316 residues) expressed in mammalian expression system assessed as residual binding level at 1 uM by Kinomescan method relative to control
CYP2C9 = CYP2C9 (Homo sapiens, UniProt P11712); assay: Residual activity of CYP2C9 in human liver microsomes at 10 uM using tolbutamide 4-hydroxylase as substrate preincubated for 5 mins followed by NADPH addition measured after 15 mins by LC/MS/MS analysis relative to control; conditions: probe tolbutamide (4-hydroxylation)

## C=CC(=O)Nc1cc(Nc2ncc(Cl)c(Nc3ccccc3S(=O)(=O)C(C)C)n2)c(OC)cc1N(C)CCN(C)C
[1]
  Vd: 2.66 L/kg
[2]
  Activity: 100%
[3]
  Activity: 57%
[4]
  Activity: 12%
[5]
  Activity: 6.8%
[6]
  Activity: 99%
[7]
  Activity: 93%
[8]
  Activity: 87%
[9]
  Activity: 57%
[10]
  Activity: 72%
[11]
  Activity: 100%
[12]
  Activity: 2.7%
[13]
  Activity: 34%
[14]
  Activity: 100%
[15]
  Activity: 56%
[16]
  Activity: 23%
[17]
  Activity: 79%
[18]
  Activity: 83%
[19]
  Activity: 46%
[20]
  Activity: 85%
[21]
  Activity: 1.7%
[22]
  Activity: 72%
[23]
  Activity: 0.15%
CYP2C9
  Activity at […], 10 µM: 83%
